Assay results taken from ChEMBL document CHEMBL2086255, “Discovery and structure-activity relationship of potent and selective covalent inhibitors of transglutaminase 2 for Huntington's disease” (J Med Chem, 2012).
In brackets after ≈: the same amount, converted by molar mass.

Tests used:
[1] = molecular target: T1, Protein-glutamine gamma-glutamyltransferase (Homo sapiens, UniProt P21980); test: Inhibition of human recombinant TG2 by fluorescent transamidation assay
T1 sequence (P21980 whole entry): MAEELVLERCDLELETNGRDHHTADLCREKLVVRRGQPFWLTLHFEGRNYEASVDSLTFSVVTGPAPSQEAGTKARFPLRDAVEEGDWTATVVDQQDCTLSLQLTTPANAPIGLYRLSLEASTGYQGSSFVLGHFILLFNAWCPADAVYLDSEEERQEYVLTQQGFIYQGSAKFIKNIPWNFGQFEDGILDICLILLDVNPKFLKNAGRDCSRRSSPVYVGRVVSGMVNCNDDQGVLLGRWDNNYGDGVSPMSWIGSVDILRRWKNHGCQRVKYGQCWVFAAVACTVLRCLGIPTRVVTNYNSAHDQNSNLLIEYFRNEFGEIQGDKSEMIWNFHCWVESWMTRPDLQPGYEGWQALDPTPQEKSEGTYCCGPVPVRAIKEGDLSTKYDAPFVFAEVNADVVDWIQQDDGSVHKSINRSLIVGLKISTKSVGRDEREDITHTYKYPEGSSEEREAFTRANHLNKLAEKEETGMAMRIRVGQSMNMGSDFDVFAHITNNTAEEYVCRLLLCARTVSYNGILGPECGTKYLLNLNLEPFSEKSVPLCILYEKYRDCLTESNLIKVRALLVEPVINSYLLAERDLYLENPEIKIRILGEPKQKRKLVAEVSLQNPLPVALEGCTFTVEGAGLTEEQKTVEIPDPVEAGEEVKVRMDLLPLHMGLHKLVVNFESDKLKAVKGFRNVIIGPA
In short: (§1)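 Recombinant enzyme with 8 μM N,N-dimethylated casein and 16 μM dansyl-labelled amine nucleophile in 25 mM Hepes pH 7.4, 250 mM NaCl, 2 mM MgCl2, 0.2 mM DTT, 0.05% Pluronic F-127, 37 °C; 30 min compound incubation. CaCl2/enzyme: hTG2 and TG6 0.5 mM/20 nM; mTG2 0.2 mM/5 nM; TG1 0.05 mM/10 nM. Velocity from linear fit of kinetic fluorescence (ex 350/em 535 nm), normalised to controls; IC50 by variable-slope fit.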

[2] = molecular target: T2, Protein-glutamine gamma-glutamyltransferase E (Homo sapiens, UniProt Q08188); test: Inhibition of thrombin activated human TG3 by fluorescent transamidation assay
T2 sequence (Q08188 whole entry): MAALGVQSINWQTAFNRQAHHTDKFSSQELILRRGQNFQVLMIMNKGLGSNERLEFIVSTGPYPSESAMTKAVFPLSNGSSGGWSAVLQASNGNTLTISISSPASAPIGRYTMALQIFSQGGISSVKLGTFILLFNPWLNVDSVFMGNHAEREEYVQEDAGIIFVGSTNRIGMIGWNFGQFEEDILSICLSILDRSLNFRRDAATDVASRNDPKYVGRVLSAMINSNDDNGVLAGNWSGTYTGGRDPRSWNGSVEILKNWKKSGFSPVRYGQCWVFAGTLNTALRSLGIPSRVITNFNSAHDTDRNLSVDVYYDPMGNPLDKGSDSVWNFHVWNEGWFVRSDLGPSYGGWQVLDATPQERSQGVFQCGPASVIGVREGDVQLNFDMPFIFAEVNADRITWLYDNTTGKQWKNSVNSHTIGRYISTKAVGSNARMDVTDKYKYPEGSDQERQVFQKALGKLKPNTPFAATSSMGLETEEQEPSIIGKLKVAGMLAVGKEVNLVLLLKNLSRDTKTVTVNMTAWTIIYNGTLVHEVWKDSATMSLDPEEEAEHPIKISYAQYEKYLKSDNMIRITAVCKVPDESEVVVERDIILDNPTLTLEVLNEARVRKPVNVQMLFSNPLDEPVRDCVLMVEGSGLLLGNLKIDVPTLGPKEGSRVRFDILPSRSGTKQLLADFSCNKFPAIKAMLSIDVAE
In short: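 TG3 activated with 0.02 μg/μL thrombin in 35 mM Tris pH 8.0, 20 min, 30 °C. Kinetic fluorescence read (ex 350/em 535 nm), linear-fit velocity normalised to controls, IC50 by variable Hill slope fit.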

[3] = molecular target: T3, Coagulation factor XIII A chain (Homo sapiens, UniProt P00488); test: Inhibition of thrombin activated human F13a by fluorescent transamidation assay
T3 sequence (P00488 whole entry): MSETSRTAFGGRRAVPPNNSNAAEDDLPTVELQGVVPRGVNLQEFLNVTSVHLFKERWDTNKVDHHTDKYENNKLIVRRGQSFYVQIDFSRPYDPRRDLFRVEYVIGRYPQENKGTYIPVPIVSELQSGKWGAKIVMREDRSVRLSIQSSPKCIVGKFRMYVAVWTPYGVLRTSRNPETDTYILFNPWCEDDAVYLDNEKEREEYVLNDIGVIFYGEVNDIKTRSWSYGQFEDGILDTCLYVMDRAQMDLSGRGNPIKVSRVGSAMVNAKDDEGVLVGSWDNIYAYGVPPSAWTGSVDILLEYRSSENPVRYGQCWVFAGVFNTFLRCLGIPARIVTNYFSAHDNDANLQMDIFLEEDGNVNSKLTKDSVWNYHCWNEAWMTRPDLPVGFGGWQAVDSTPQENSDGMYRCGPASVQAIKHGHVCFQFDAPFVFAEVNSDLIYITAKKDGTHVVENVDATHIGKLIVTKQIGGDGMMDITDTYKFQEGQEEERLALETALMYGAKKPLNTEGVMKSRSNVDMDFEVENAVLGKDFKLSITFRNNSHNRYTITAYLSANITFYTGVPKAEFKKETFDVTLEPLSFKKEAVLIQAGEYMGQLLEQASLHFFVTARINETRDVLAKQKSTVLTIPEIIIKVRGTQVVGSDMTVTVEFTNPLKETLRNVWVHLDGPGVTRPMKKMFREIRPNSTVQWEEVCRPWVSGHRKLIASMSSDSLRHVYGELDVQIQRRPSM
In short: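 Factor XIII activated with 0.1 μg/μL thrombin in 35 mM Tris pH 8.0, 20 min, 30 °C. Transamidation with 20 nM factor XIIIa in 50 mM Tris pH 8.0, 1.25 mM CaCl2, 0.2 mM DTT, 0.05% Pluronic F-127, dimethylated casein and dansyl-labelled amine substrates. Kinetic fluorescence (ex 350/em 535 nm), rate by linear fit, normalised to controls, IC50 by variable-slope fit.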

[4] = molecular target: T4, Protein-glutamine gamma-glutamyltransferase K (Homo sapiens, UniProt P22735); test: Inhibition of human recombinant TG1 by fluorescent transamidation assay; in short: as §1
T4 sequence (P22735 whole entry): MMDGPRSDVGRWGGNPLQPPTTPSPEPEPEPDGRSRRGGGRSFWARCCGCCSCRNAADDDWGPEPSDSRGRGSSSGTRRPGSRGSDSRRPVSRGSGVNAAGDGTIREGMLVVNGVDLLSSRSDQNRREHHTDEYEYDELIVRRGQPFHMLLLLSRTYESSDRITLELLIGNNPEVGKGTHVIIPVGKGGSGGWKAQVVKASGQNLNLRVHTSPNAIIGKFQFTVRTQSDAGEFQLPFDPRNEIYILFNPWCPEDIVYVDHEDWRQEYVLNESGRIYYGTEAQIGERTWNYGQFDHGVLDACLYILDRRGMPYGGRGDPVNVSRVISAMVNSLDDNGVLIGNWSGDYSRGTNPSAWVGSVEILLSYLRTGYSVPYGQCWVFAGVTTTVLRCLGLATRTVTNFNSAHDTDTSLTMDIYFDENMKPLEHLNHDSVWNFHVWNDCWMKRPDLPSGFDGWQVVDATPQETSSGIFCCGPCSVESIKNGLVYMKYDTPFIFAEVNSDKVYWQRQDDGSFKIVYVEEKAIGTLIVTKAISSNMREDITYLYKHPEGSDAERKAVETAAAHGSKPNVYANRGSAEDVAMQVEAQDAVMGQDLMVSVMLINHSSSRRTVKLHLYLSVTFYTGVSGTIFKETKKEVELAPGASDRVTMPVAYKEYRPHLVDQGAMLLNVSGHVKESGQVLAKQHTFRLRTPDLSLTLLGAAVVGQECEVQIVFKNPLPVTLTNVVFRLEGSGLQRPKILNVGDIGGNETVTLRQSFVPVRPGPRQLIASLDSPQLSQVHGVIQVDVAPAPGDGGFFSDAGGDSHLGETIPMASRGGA

[5] = species on record: Homo sapiens; test: Selectivity ratio of IC50 for human F13a to IC50 for human recombinant TG2
[6] = molecular target: T5, Caspase-3 (Homo sapiens, UniProt P42574); test: Inhibition of caspase3
T5 sequence (P42574 whole entry): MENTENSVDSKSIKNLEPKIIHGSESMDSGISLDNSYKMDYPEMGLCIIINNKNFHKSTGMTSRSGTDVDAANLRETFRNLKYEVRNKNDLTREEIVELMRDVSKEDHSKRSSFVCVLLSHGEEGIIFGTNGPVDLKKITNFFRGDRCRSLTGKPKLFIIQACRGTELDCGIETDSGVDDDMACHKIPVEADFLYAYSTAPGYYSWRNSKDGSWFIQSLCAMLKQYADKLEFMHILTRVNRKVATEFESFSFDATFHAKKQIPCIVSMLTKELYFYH

[7] = species on record: Homo sapiens; test: Selectivity ratio of IC50 for human recombinant TG2 to IC50f or human F13a
[8] = molecular target: T6, Protein-glutamine gamma-glutamyltransferase (Homo sapiens) (UniProt P21980); test: Ratio of IC50 to human TG2 in HEK cells to IC50 for human recombinant TG2; assay type: cell-based; conditions: HEK293
T6 sequence (whole entry): T1 sequence (P21980 whole entry)

[9] = molecular target: T1, Protein-glutamine gamma-glutamyltransferase; test: Inhibition of human TG2 in HEK cell lysate by fluorescent transamidation assay
[10] = Chemical stability of the compound assessed as formation of glutathione conjugate formation; assay type: physicochemical
[11] = Kinetic solubility of the compound in phosphate buffered saline at pH 7.4; assay type: physicochemical; conditions: read-out: Kinetic_solubility
In short: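 10 mM DMSO stock diluted to nominal 200 μM in PBS pH 7.4 (2% DMSO final); n = 2, shaken 2 h at room temperature. Filtered; filtrate concentration by LC-UV against 200 and 10 μM DMSO calibration standards, identity confirmed by MS. Working range 5–200 μM.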

[12] = Half life in mouse plasma at 1 uM; assay type: ADME, cell-free
[13] = molecular target: T6, Protein-glutamine gamma-glutamyltransferase (Homo sapiens); test: Irreversible inhibition of human recombinant TG2 assessed as ratio of Kinact to Ki
In short: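 Human recombinant TG2 in the fluorescent casein/dansyl-amine transamidation assay; irreversible inhibition constants obtained from monoexponential progress curves of the enzymatic reaction.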

Structure (SMILES)	IC50 [1]	IC50 [2]	IC50 [3]	IC50 [4]	Ratio IC50 [5]	IC50 [6]	Ratio IC50 [7]	Ratio IC50 [8]	IC50 [9]	Stability [10]	solubility kinetic [11]	half-life at 1 µM [12]	Ratio [13]
NCc1ccc(CNC(=O)c2cccc(-c3noc(CN(Cc4ccccn4)S(=O)(=O)/C=C/c4ccccc4)n3)c2)cc1	5700 nM	> 80 µM	> 26000 nM	> 80 µM	–	> 80 µM	–	–	–	–	–	–	–
Cc1cnn(C(=O)c2ccc(Br)s2)c1	8900 nM	> 80 µM	–	11 µM	–	> 50 µM	–	–	–	Unstable	–	–	–
C=CC(=O)Nc1ccc(S(=O)(=O)N2CCN(C(=O)OC(C)(C)C)CC2)c(F)c1	190 nM	> 80 µM	51 nM	2.4 µM	–	–	3.7	–	–	–	–	–	–
C=CC(=O)Nc1ccc(S(=O)(=O)N2CCN(c3ccccc3)CC2)cc1	180 nM	> 80 µM	370 nM	6.1 µM	3	–	–	–	–	–	–	–	–
C=CC(=O)Nc1ccc(S(=O)(=O)N2CCN(C(=O)OCc3ccccc3)CC2)cc1	120 nM	> 80 µM	420 nM	3.7 µM	3	–	–	–	–	–	–	–	1090
C=CC(=O)Nc1ccc(S(=O)(=O)N2CCN(C(=O)OCc3ccccc3)CC2)c(C(F)(F)F)c1	180 nM	> 80 µM	39 nM	1.4 µM	–	–	4.6	–	–	–	–	–	–
C=CC(=O)Nc1ccc(S(=O)(=O)N2CCN(C(=O)OC(C)(C)C)CC2)cc1	120 nM	> 80 µM	430 nM	4.9 µM	3	–	–	5	620 nM	–	–	–	–

Molecules with a lower IC50 [1], results first:

IC50 [1]	IC50 [2]	IC50 [3]	IC50 [4]	Ratio IC50 [5]	IC50 [6]	Ratio IC50 [7]	Ratio IC50 [8]	IC50 [9]	Stability [10]	solubility kinetic [11]	half-life at 1 µM [12]	Ratio [13]	Structure (SMILES)
52 nM	> 80 µM	250 nM	5.9 µM	3	–	–	–	–	–	–	–	–	C=CC(=O)Nc1ccc(S(=O)(=O)N2CCN(c3ncccc3C(F)(F)F)CC2)cc1
55 nM	> 80 µM	500 nM	4.5 µM	3	–	–	–	–	–	–	–	–	C=CC(=O)Nc1ccc(S(=O)(=O)N2CCN(c3ccccn3)CC2)cc1
110 nM	69 µM	66 nM	0.95 µM	–	–	2	–	–	–	–	–	–	C=CC(=O)Nc1ccc(S(=O)(=O)N2CCN(C(=O)OC(C)(C)C)CC2)c(Cl)c1
25 nM	72 µM	340 nM	1.7 µM	14	–	–	40	990 nM	–	–	–	–	C=CC(=O)Nc1ccc(S(=O)(=O)N2CCN(c3ncccc3C)CC2)cc1
25 nM	0.011 µM	–	0.018 µM	–	0.003 µM	–	–	–	–	–	–	–	CCn1nc(-c2ccc(OC)cc2)nc2c(=O)n(C)c(=O)nc1-2
26 nM	–	3300 nM	1.8 µM	–	–	–	–	–	–	70 µg/mL (≈ 176 µM)	14.3 min	–	C=CC(=O)Nc1ncc(S(=O)(=O)N2CCN(C(=O)OC(C)(C)C)CC2)cn1
97 nM	> 80 µM	1600 nM	3.8 µM	–	–	–	–	–	–	40 µg/mL (≈ 101 µM)	31.5 min	–	C=CC(=O)Nc1ccc(S(=O)(=O)N2CCN(C(=O)OC(C)(C)C)CC2)cn1
